{"source": "ChEMBL document CHEMBL2034980", "about": "“N⁴-Phenyl-substituted 2-acetylpyridine thiosemicarbazones: cytotoxicity against human tumor cells, structure-activity relationship studies and investigation on the mechanism of action” (Bioorg Med Chem, 2012)", "key": {"T98G": {"system": "T98G", "assay": "Cytotoxicity against human T98G cells expressing mutant p53 after 48 hrs by MTT assay", "type": "functional, cell-based", "conditions": "read-out: pIC50 (converted)", "outline": "(§1)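 MTT assay. Cells were grown in DMEM with 10% FBS and penicillin/streptomycin at 37 °C under 5% CO2, seeded at 1–2×10^3 cells/well and treated 12 h later with 1×10^-12 to 1×10^-5 M ([…] from DMSO stock, final DMSO <0.5%) for 48 h. MTT was added at 0.5 mg mL⁻¹, formazan dissolved in DMSO and read at 570 nm. IC50 is the concentration giving 50% cytotoxicity. Quadruplicates, ≥3 independent experiments.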"}, "[1]": {"assay": "Cytotoxicity against human U87 cells expressing wild-type p53 after 48 hrs by MTT assay", "type": "functional, cell-based, U-87MG ATCC", "conditions": "U-87 MG, read-out: pIC50 (converted)", "outline": "as §1"}, "MCF7": {"system": "MCF7", "assay": "Cytotoxicity against human MCF7 cells after 48 hrs by MTT assay", "type": "functional, cell-based", "conditions": "MCF7, 48 h, read-out: pIC50 (converted)", "outline": "as §1"}}, "data": [{"smiles": "C/C(=N\\NC(=S)Nc1ccccc1I)c1ccccn1", "values": [{"measurement": "IC50", "setting": "T98G", "result": 8.09, "unit": "nM"}, {"measurement": "IC50", "setting": "[1]", "result": 6.1, "unit": "nM"}, {"measurement": "IC50", "setting": "MCF7", "result": 4.1, "unit": "nM"}]}, {"smiles": "C/C(=N\\NC(=S)Nc1ccc(I)cc1)c1ccccn1", "values": [{"measurement": "IC50", "setting": "T98G", "result": 64, "unit": "nM"}, {"measurement": "IC50", "setting": "[1]", "result": 59, "unit": "nM"}, {"measurement": "IC50", "setting": "MCF7", "result": 6.61, "unit": "nM"}]}, {"smiles": "C/C(=N/NC(=S)Nc1ccc([N+](=O)[O-])cc1)c1ccccn1", "values": [{"measurement": "IC50", "setting": "T98G", "result": 140, "unit": "nM"}, {"measurement": "IC50", "setting": "[1]", "result": 160, "unit": "nM"}, {"measurement": "IC50", "setting": "MCF7", "result": 52, "unit": "nM"}]}, {"smiles": "C/C(=N/NC(=S)Nc1ccccc1)c1ccccn1", "values": [{"measurement": "IC50", "setting": "T98G", "result": 6.81, "unit": "nM"}, {"measurement": "IC50", "setting": "[1]", "result": 1.4, "unit": "nM"}, {"measurement": "IC50", "setting": "MCF7", "result": 0.18, "unit": "nM"}]}, {"smiles": "C/C(=N/NC(=S)Nc1cccc(I)c1)c1ccccn1", "values": [{"measurement": "IC50", "setting": "T98G", "result": 61, "unit": "nM"}, {"measurement": "IC50", "setting": "[1]", "result": 83.9, "unit": "nM"}, {"measurement": "IC50", "setting": "MCF7", "result": 45, "unit": "nM"}]}, {"smiles": "C/C(=N/NC(=S)Nc1ccccc1[N+](=O)[O-])c1ccccn1", "values": [{"measurement": "IC50", "setting": "T98G", "result": 6.61, "unit": "nM"}, {"measurement": "IC50", "setting": "[1]", "result": 4.3, "unit": "nM"}, {"measurement": "IC50", "setting": "MCF7", "result": 5.7, "unit": "nM"}]}, {"smiles": "C/C(=N/NC(=S)Nc1cccc(Cl)c1)c1ccccn1", "values": [{"measurement": "IC50", "setting": "T98G", "result": 1, "unit": "nM"}, {"measurement": "IC50", "setting": "[1]", "result": 31, "unit": "nM"}, {"measurement": "IC50", "setting": "MCF7", "result": 24, "unit": "nM"}]}, {"smiles": "C/C(=N/NC(=S)Nc1ccccc1F)c1ccccn1", "values": [{"measurement": "IC50", "setting": "T98G", "result": 3.1, "unit": "nM"}, {"measurement": "IC50", "setting": "[1]", "result": 5, "unit": "nM"}, {"measurement": "IC50", "setting": "MCF7", "result": 0.39, "unit": "nM"}]}]}
